# High-throughput results (PubChem BioAssay)
# Yeast eIF2B = modulators of yeast eIF2B activity; inhibition, % at 25 µM (by protocol); S. cerevisiae eIF2B-epsilon R284H, GCN4-lacZ luminescence; 27,000 tested, 0.91% active;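 active means mutant luminescence inhibited past about 50% while wild type luminescence and mutant growth stay under set limits, limit read from the data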
#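 System: Yeast eIF2B-epsilon R284H mutant carrying GCN4–beta-galactosidase fusion | Read-out basis: Percent inhibition, luminescence and growth | Compound: 25 µM single dose | Times: 16 h at 30 °C exposure | Measured by: Luminescence and A595 | Buffer or medium: YPD medium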
# Yeast growth tox = Inhibitors of S. cerevisiae growth, toxicity. 30,000 tested, 0.3% active. growth inhibition, % at 25 µM (by protocol). S. cerevisiae wild-type growth, A595 turbidity, 16 h;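 active means mutant and wild-type yeast strains alike exhibit over 30% growth inhibition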;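 further: 0% = untreated cell controls and 100% = YPD media blanks without cells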
#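 Incubation: 16 h growth with compound, 30 °C; Material: S. cerevisiae wild-type or eIF2Bepsilon-R284H mutant strain; Signal: turbidity measured as absorbance at 595 nm; Medium: YPD yeast growth medium; Measure: growth inhibition (%) versus cell controls and blanks; Doses: 25 µM single dose.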
# * marks the source's active call; other numbers are inactive results; ? = inconclusive; nt = not tested or not shown. Most compounds without a hit are left out; they make up all but 1.1% or so of the library.
SMILES,Yeast eIF2B,Yeast growth tox
CN(C)CCN1C(=O)C(O)=C(C(=O)c2cc3ccccc3o2)C1c1ccccn1 (configuration not stated),-44,-12
CCOc1ccc(N=C(NC#N)SCC(=O)NC2CC2)cc1,17,-8
COc1c(F)c(F)c(C(=O)Nc2ccc(N3CCN(Cc4ccccc4)CC3)cc2)c(F)c1F,-22,11
C/C(N)=C(/C#N)C(=O)CN1CCCCC1,20,12
CN(C(=O)c1cccc(C#N)c1)c1nnc(-c2cnccn2)s1,23,-7
COc1cccc(CNC(=O)C2CCCN(c3nc4ccccc4o3)C2)c1 (configuration not stated),21,11
C=CCc1c(C)nc(SC(C)C)[nH]c1=O,52*,-13
c1ccc(Oc2nc(Oc3ccccc3)nc(N3CCOCC3)n2)cc1,27,2
COC(=O)c1cc(OC)c(OC)cc1NC(=O)c1oc2ccccc2c1C,-17,-28
O=C(Nc1ccc2c(c1)OCO2)c1noc2c1CCCCC2,11,2
N#CC(C(=O)OC1CCCCC1)c1nc2ccccc2nc1N1CCOCC1 (configuration not stated),51*,-13
CCN1CCN(c2cc(-c3ccccc3)nc3cc(-c4cccc(F)c4)nn23)CC1,53*,nt
Cc1ccc(NS(=O)(=O)N(C)C)cc1,-12,-5
CCOC(=O)c1ccc(Cn2c(-c3ccccc3)nnc2-c2ccccc2)o1,nt,-1
O=c1c2c3c(sc2n2c(=S)[nH]nc2n1Cc1ccccc1)CN(Cc1ccccc1)CC3,-11,-37
O=C(Nc1ccccc1C(=O)NC1CCCCC1)c1ccco1,17,-2
CC(C)C(=O)N1CCN(C2=NS(=O)(=O)c3ccccc32)CC1,53*,-9
COc1cccc(-c2nnc(-c3ccc(C(F)(F)F)cc3)o2)c1,-30,-3
Cc1cc(NC(=O)C(=O)NCCN2CCN(C(=O)c3cccs3)CC2)ccc1Br,-35,-30
Cc1c(NC(=O)C2C3C=CC(C3)C2C(=O)O)c(=O)n(-c2ccccc2)n1C (configuration not stated),10,33
Cc1cc2n(n1)SC(Nc1ccccc1)N2 (configuration not stated),55*,nt
COc1ccc(OC)c(N/C(C)=C/C(=O)c2ccc(C)o2)c1,56*,-2
CC(C)NC(=O)CCNS(=O)(=O)c1ccc(Br)cc1,83*,-9
COc1ccc(CCNC(=O)C2CCCN2C(=O)Nc2cccc(C(C)=O)c2)cc1OC (configuration not stated),12,21
CC(C)=CC(=O)Nc1ccc2c(c1)OCO2,54*,26
SMILES,Yeast eIF2B,Yeast growth tox
COC(=O)c1nn(-c2ccc3c(c2)OCO3)cc1O,26,-24
O=C1C(=O)c2ccc(-c3ccccc3)cc2-c2ccccc21,43,38
COc1ccc(OCCCC(=O)NC(C)c2ccccc2)cc1 (configuration not stated),7,23
O=C(OCn1ncc(Br)c(Br)c1=O)c1c(F)cccc1F,nt,82*
CC1CCN(CCCNC(=O)c2ccc(CSCc3cccc(Cl)c3)o2)CC1,19,6
COc1ccc(OCc2nn3c(-c4ccccn4)nnc3s2)cc1,10,8
CCSc1ccccc1C(=O)NCc1ccco1,nt,23
O=C(c1c[nH]c2ccc(S(=O)(=O)N3CCOCC3)cc2c1=O)N1CCCC1,60*,1
C=CCOC(=O)C1=C(C)Nc2nc3ccccc3n2C1c1ccncc1 (configuration not stated),63*,-18
CCC1S/C(=N\S(=O)(=O)c2cccs2)N(C2CCCCC2)C1=O (configuration not stated),-24,-5
O=CNC(Cc1ccccc1)C(=O)O (configuration not stated),0,5
COCc1cc(C)nc(SCC(=O)N2CCC(C)CC2)c1C#N,-4,15
Cc1cc2c(cc1C)CSC(c1ccc3ccccc3c1O)SC2,nt,-36
CCOCCCNC(=O)C1CCN(c2cc(C)nc3c(-c4ccc(OC)c(OC)c4)c(C)nn23)CC1,63*,-12
CN(C(=O)c1ccc(NC(=O)c2cnccn2)cc1)C1CCCCC1,17,5
Cc1cc(C)nc(N(C#N)CCOc2ccccc2)n1,-17,-8
CCOC(=O)Cc1csc(NC(=O)CCc2ccc(S(=O)(=O)N3CCOCC3)cc2)n1,57*,4
COc1ccc(Cl)cc1NC(=O)C(=O)NC1CCCCCC1,19,12
COc1cc(S(=O)(=O)N2CCN=C2c2ccccc2)ccc1F,-20,?
CCCCNC(=O)OC1CCS(=O)(=O)C1 (configuration not stated),55*,-15
COc1cccc(C(=O)Nc2cccc(C(=O)N3CCOCC3)c2)c1,59*,9
CCOc1cc(C(=O)N2CCN(c3ccc(C(C)=O)cc3)CC2)cc(OCC)c1OCC,24,9
CCOC(=O)Cn1c(CN(Cc2ccccc2)Cc2ccccc2)nc2c1c(=O)n(C)c(=O)n2C,-46,-8
Cc1cc2cc(CN3C(=O)c4ccccc4C3=O)ccc2n1C,-24,-36
